Compound activity as filed in PubChem BioAssay.
HTR2A ag = agonists of mouse serotonin 5-HT2A receptor (HTR2A). P35363. CHO-K1 mHTR2A beta-arrestin complementation, luminescence; percent of 30 µM serotonin response. activation, % at 7.6 µM. 0.66% of 360,000 active. AID 624169;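 active means activation above a run cutoff, the mean activation of all tested compounds plus 3 SD, cut at about 14% in these data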;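 further: 0% = plate median of compound wells and 100% = 30 µM serotonin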
CCR6 antagonist = CCR6 (human) receptor antagonism | AID 493098 | 0.49% of 340,000 active | inhibition, % at 20 µM | CHO-K1 CCR6 PathHunter beta-arrestin, luminescence, CCL20-stimulated;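 active means compounds whose inhibition of the agonist-driven luminescence signal at 20 µM reaches about 50%, limit read from the data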;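 further: cells stimulated with CCL20 at 14 nM final; plate controls were DMSO with CCL20 for no effect and DMSO without agonist for full effect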
APJ antagonist = APJ receptor antagonism; CHO-K1 APJ beta-arrestin complementation, luminescence; inhibition, % at 20 µM; 0.32% of 330,000 active; P35414;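 active means inhibition above about 40% at 20 µM, limit read from the data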;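 further: cells challenged with 10 nM apelin-13 agonist together with compound; plate controls were apelin-13 plus DMSO wells for no effect and DMSO wells lacking apelin-13 for full effect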
Target sequence (P35414 whole entry, looked up): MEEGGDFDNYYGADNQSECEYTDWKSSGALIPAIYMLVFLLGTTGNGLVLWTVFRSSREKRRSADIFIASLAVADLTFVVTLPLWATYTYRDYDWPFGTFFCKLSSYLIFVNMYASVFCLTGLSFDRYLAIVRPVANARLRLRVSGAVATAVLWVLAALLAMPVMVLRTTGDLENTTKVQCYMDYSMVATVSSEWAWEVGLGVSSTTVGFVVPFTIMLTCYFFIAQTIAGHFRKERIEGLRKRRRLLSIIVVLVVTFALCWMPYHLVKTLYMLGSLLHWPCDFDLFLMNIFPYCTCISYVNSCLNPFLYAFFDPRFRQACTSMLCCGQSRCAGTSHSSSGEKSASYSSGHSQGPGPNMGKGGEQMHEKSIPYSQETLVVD
EBI2 block = antagonists of human EBI2 receptor; P32249; EBI2 beta-arrestin recruitment, luminescence, 7a,25-OHC stimulated; inhibition, % at 5 µM; 0.81% of 360,000 active; AID 651636; in the data active means inhibition above about 38%;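 further: enzyme fragment complementation signal reports receptor beta-arrestin coupling in cells; 0% = agonist plus DMSO wells and 100% = wells without agonist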
APJ agonist = agonists of human APJ apelin receptor; P35414; CHO-K1 APJ PathHunter beta-arrestin, luminescence; 0% DMSO wells, 100% apelin; activation, % at 20 µM; 0.11% of 330,000 active;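 active means activation more than six SD over the plate average, tested at 20 µM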;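 further: 0% = DMSO alone and 100% = apelin-13 at 10 nM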
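Incubation: overnight seeding, 90 min compound at 25 °C, 1 h detection; test system: PathHunter CHO-K1 APJ (AGTRL-1) beta-arrestin reporter cells; amount: 1000 cells/well; doses: one dose, 20 µM compound, 1% DMSO; measured by: beta-gal luminescence; measure: agonist-driven arrestin binding to APJ; benchmarks: negative DMSO alone, positive Apelin-13 at 10 nM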
CXCR6 block = blocks human CXCR6 beta-arrestin recruitment; CHO-K1 PathHunter CXCR6 beta-arrestin, luminescence; inhibition, % at 20 µM; 0.36% of 360,000 active; AID 602244; in the data active means inhibition above about 34%, passing the limit was not always enough;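 further: antagonist mode with CXCL16 agonist at 10 nM final; 0% = 10 nM CXCL16 with DMSO and 100% = unstimulated wells without agonist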
Target sequence (O00574 whole entry, looked up): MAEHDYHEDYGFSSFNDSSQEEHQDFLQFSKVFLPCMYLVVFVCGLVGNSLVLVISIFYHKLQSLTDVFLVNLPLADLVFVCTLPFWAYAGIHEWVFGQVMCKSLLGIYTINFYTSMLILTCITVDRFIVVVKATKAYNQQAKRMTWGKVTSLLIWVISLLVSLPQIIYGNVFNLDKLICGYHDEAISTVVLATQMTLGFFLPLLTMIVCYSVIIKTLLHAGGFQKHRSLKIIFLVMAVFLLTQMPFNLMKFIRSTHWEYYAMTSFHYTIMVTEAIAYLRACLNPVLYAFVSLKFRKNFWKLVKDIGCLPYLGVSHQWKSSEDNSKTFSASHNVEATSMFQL
MOR ag counter = OPRM1 agonism in mouse HTR2A counterscreen; shares compounds with HTR2A ag; U2OS OPRM1 beta-arrestin PathHunter, luminescence; DMSO 0%, DAMGO 9.3 µM 100%; activation, % at 9.3 µM; 5.3% of 2,300 active; AID 624380;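 active means mean activation above the mean of DMSO-only wells plus 3 SD, cut at about 0.5% in these data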
m5-HT2A ag conf = confirmation of mouse HTR2A serotonin receptor agonists. shares compounds with HTR2A ag. CHO-K1 PathHunter beta-arrestin recruitment, luminescence; DMSO 0%, 30 µM serotonin 100%. activation, % at 7.6 µM. 19% of 2,300 active. AID 624381;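 active means mean activation across triplicates above the hit threshold derived in the original primary screen, cut at about 15% in these data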
Active calls of the source: *; . = not tested or not shown. Rows were chosen to be rich in hits. Some 2.1% of all compounds tested hit in one or more screens of this group.

SMILES | HTR2A ag | CCR6 antagonist | APJ antagonist | EBI2 block | APJ agonist | CXCR6 block | MOR ag counter | m5-HT2A ag conf
COc1ccc2[nH]cc(CCN=C3SCC(=O)N3C)c2c1 | 18* | 4 | -5 | 1 | -2 | -1 | 0 | 3
Cc1ccc(-c2csc3nc(C)n(N)c(=O)c23)o1 | 2 | 16 | -17 | -7 | -3 | 3 | . | .
COc1cc(C)nc(NS(=O)(=O)c2ccccc2Cl)n1 | 31* | 11 | 11 | -7 | -3 | -6 | 0 | -1
COc1cccc(-c2nc(NCc3cccnc3)c3ccccc3n2)c1O | -3 | 26 | 5 | 8 | -1 | 6 | . | .
CCn1cc(C(=O)NCCCN2CCCC(C)C2)c(=O)c2cc(S(=O)(=O)N3CCOCC3)ccc21 (stereo not drawn) | 21* | 17 | 4 | -5 | 0 | 3 | -1 | -5
Cc1ccc2c(=O)[nH]c(Cc3ccccc3C(=O)O)nc2c1 | 15* | -5 | 5 | -16 | -2 | -9 | 0 | 10
COC(=O)Cn1c(C(O)c2ccccc2)nc2ccccc21 (stereo not drawn) | 3 | 9 | -5 | -5 | 2 | 3 | . | .
CCN(c1cccc(C)c1)S(=O)(=O)c1c(C)[nH]c(C)c1C(=O)N1CCCCC1 | -3 | -2 | 13 | -2 | -2 | 2 | . | .
O=C1N=c2ccccc2=C1c1sc(Nc2cccc(O)c2)nc1O | -4 | 34 | 33 | 6 | -4 | 20 | . | .
O=Cc1cccc2ccc3cccc(C(=O)O)c3c12 | 0 | -7 | -4 | -9 | 4 | -15 | . | .
COc1ccc(CN2CCNC(=O)C2CC(=O)N(C)C2CCCCC2)cc1OC (stereo not drawn) | 4 | . | . | -13 | . | 0 | . | .
O=C(Cc1ccc(Cl)cc1)NCCS(=O)(=O)N1CCN(c2ccccc2F)CC1 | 2 | 16 | -51 | 3 | -1 | -1 | . | .
Cc1cccc(NC(=O)C2Cc3ccccc3O/C2=N\O)c1 (stereo not drawn) | 16* | 12 | 7 | 5 | -2 | -6 | -1 | -3
O=C(c1ccccc1Cl)N1CCN(c2ccccn2)CC1 | -1 | 1 | -3 | 5 | -7 | 0 | . | .
O=C(NCc1ccccn1)C(F)(F)C(F)(F)C(=O)NCc1ccccn1 | 15* | 10 | -16 | -9 | 7 | -1 | 0 | -3
N#CC1(Cc2ccccc2Cl)c2ccccc2C=CN1C(=O)c1ccccc1 (stereo not drawn) | 19* | 9 | 26 | 21 | -4 | -4 | 0 | -4
CCN(CC(=O)Nc1cc(Cl)ccc1C)C(=O)COc1cccc2c1OC(C)(C)C2 | -10 | 4 | -1 | 10 | 6 | 2 | . | .
Cc1noc(C)c1CN1C(=O)c2cccc([N+](=O)[O-])c2C1=O | 14* | -5 | 18 | 0 | 1 | -10 | 0 | 0
COc1ccc2nc(NC(=O)c3ccoc3C)sc2c1 | 23* | 8 | -5 | -3 | -2 | -1 | -1 | -5
C=CCn1c(SCC(=O)Nc2ccc3c(c2)OCO3)nnc1-c1ccccc1 | -1 | -6 | -8 | 1 | 0 | -4 | . | .
Cc1ccc(OCCNC(=O)[C@H]2O[C@@H](n3ccc(=O)[nH]c3=O)[C@H](O)[C@@H]2O)cc1C | 43* | . | . | 3 | . | 3 | 0 | -4
c1ccc(-c2nnc3sc(-c4ccncc4)nn23)cc1 | 1 | -7 | 10 | 6 | -5 | -5 | . | .
O=C(/C=C/c1cccc([N+](=O)[O-])c1)c1ccco1 | -4 | 20 | 20 | -10 | 0 | 0 | . | .
Cn1nc(-c2ccc(Cl)cc2)c2cc(C(=O)N3CCCC3)sc21 | 22* | -25 | 5 | 5 | 4 | -5 | 0 | 3
Cc1nc2ccccc2n1CC(=O)OCC(=O)NCc1ccccc1 | 15* | 5 | -15 | -7 | -3 | -3 | 0 | 3
SMILES | HTR2A ag | CCR6 antagonist | APJ antagonist | EBI2 block | APJ agonist | CXCR6 block | MOR ag counter | m5-HT2A ag conf
O=C(NCC(=O)N1CCCCCCC1)c1cccc([N+](=O)[O-])c1 | 15* | 12 | 12 | -8 | 2 | -5 | -1 | -1
CC(C)(C)c1ccc(OCc2ccc(C(=O)Nc3cccnc3)o2)cc1 | -3 | -3 | 19 | 15 | 3 | -12 | . | .
CC(=O)NC(c1ccc(F)c(F)c1)c1nc(-c2cccs2)cs1 (stereo not drawn) | 5 | . | . | 1 | . | 5 | . | .
COc1ccc(NC(=O)CNS(=O)(=O)c2cccs2)cc1 | 24* | -2 | 14 | 0 | 5 | -7 | 0 | -1
Cc1ccc(C(=O)OCC(=O)Nc2ccc(C)c(S(=O)(=O)N3CCCCC3)c2)o1 | -2 | . | . | -2 | . | -6 | . | .
COC(=O)C(CCSC)NC(=O)Cn1ncc2c(=O)oc3ccccc3c21 (stereo not drawn) | 23* | 1 | 4 | -8 | 6 | 4 | -1 | 0
Cc1ccc(S(=O)(=O)N/N=C/c2c(F)cccc2Cl)cc1 | 15* | 17 | 9 | -5 | -5 | 11 | -1 | -3
CCOCCn1c(CN2CCCCC2)nc2c1c(=O)n(C)c(=O)n2C | 7 | -7 | 11 | -1 | -4 | 0 | . | .
C[C@H]1Cn2cnc(C(=O)NCc3ccc(CNC(=O)OC(C)(C)C)cc3)c2C(=O)N1 | -5 | . | . | -3 | . | -12 | . | .
CN(CC(=O)Nc1c(Cl)cccc1Cl)CC(=O)N1CCc2ccccc21 | 7 | . | . | 2 | . | -7 | . | .
CC(C)Oc1cccc(C(=O)NC(=S)N2CCN(c3ccc(C(F)(F)F)cc3[N+](=O)[O-])CC2)c1 | 2 | 38 | 6 | 9 | 0 | 27 | . | .
CCOC(=O)N1CCC(N(C(=O)Nc2ccc(Cl)c(Cl)c2)C(C)CC)CC1 (stereo not drawn) | 16* | -5 | -1 | 1 | 1 | -5 | 0 | -2
O=C1CC(c2ccccc2)=NN1c1ccccc1 | 15* | 13 | . | 9 | . | 3 | -1 | -2
COc1cccc(-c2nc(CN3CCN(C(=O)c4ccco4)CC3)c(C)o2)c1OC | 15* | . | . | -10 | . | 8 | -1 | 43*
CCOC(=O)N1CCC(c2cc(=O)n3[nH]cc(C(=O)OC)c3n2)CC1 | 20* | -4 | -82 | 0 | -2 | 2 | 0 | 3
CC1(/[N+]([O-])=C\c2ccccc2F)CCCCC1=O (stereo not drawn) | 16* | 7 | -5 | -8 | 1 | 1 | 0 | -1
